Measurements: ChEMBL document CHEMBL5724801, “EUbOPEN Chemogenomics Library - Multiplex” (2024)
Several values for one entry are separate records, joined by “and”; a condition that tells them apart may be missing. Identical values can stand only once.

System: Fibroblast
Experiment: Multiplex assay against human fibroblast
Type: toxicity, cell-based
Outline: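 Live cells carried four stains from seeding: Hoechst33342, BioTracker Green Microtubule Cytoskeleton Dye, MitoTracker Red and Annexin V Alexa Fluor 680. They were imaged on a CQ1 microscope at 37°C and 5% CO2 after compound addition. Using CellPathfinder machine-learning gating, cells were split into Hoechst high-intensity objects or normal cells, normal cells into healthy, pyknosed or fragmented nuclei, and pyknosed cells into mitotic or apoptotic; tubulin, mitochondrial-mass and membrane-permeability phenotypes are per cents of healthy-nucleus cells.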

[1] = 12 h, 1 µM, compound concentration 1 uM
[2] = 12 h, 10 µM, compound concentration 10 uM
[3] = 24 h, 1 µM, compound concentration 1 uM
[4] = 24 h, 10 µM, compound concentration 10 uM
[5] = 48 h, 1 µM, compound concentration 1 uM
[6] = 48 h, 10 µM, compound concentration 10 uM

## COc1cc2nc(N3CCN(C(=O)COc4c(OC)cccc4C(C)C)CC3)nc(N)c2cc1OC.Cl.Cl
[1]
  Population Apoptotic (%): 50% and 36%
  Population Fragmented Nuclei (%): 17% and 39%
  Population Healthy Nuclei (%): 51% and 42%
  Population Hoechst High Intensity Objects (%): 4% and 9%
  Population Membrane Permeable-Phenotype (%): 3% and 5%
  Population Mitochondria Different-Phenotype (%): 6% and 7%
  Population Mitotic Cells (%): 50% and 63%
  Population Normal (%): 95% and 90%
  Population Pyknosed Nuclei (%): 30% and 18%
  Population Tubulin-Different-Phenotype (%): 40% and 43%
  Total Cell Count: 123 and 182
[2]
  Population Apoptotic (%): 33% and 29%
  Population Fragmented Nuclei (%): 13% and 22%
  Population Healthy Nuclei (%): 47% and 46%
  Population Hoechst High Intensity Objects (%): 20% and 10%
  Population Membrane Permeable-Phenotype (%): 0% and 4%
  Population Mitochondria Different-Phenotype (%): 15% and 8%
  Population Mitotic Cells (%): 66% and 70%
  Population Normal (%): 79% and 89%
  Population Pyknosed Nuclei (%): 38% and 30%
  Population Tubulin-Different-Phenotype (%): 63% and 56%
  Total Cell Count: 346 and 283
[3]
  Population Apoptotic (%): 68% and 57%
  Population Fragmented Nuclei (%): 23% and 40%
  Population Healthy Nuclei (%): 58% and 42%
  Population Hoechst High Intensity Objects (%): 3% and 11%
  Population Membrane Permeable-Phenotype (%): 1% and 5%
  Population Mitochondria Different-Phenotype (%): 9% and 11%
  Population Mitotic Cells (%): 31% and 42%
  Population Normal (%): 96% and 88%
  Population Pyknosed Nuclei (%): 17%
  Population Tubulin-Different-Phenotype (%): 39% and 50%
  Total Cell Count: 128 and 180
[4]
  Population Apoptotic (%): 40% and 33%
  Population Fragmented Nuclei (%): 13% and 25%
  Population Healthy Nuclei (%): 45% and 40%
  Population Hoechst High Intensity Objects (%): 39% and 23%
  Population Membrane Permeable-Phenotype (%): 0% and 4%
  Population Mitotic Cells (%): 60% and 66%
  Population Normal (%): 60% and 76%
  Population Pyknosed Nuclei (%): 41% and 34%
  Population Tubulin-Different-Phenotype (%): 38% and 47%
  Total Cell Count: 344 and 273
[5]
  Population Apoptotic (%): 65% and 42%
  Population Fragmented Nuclei (%): 31% and 45%
  Population Healthy Nuclei (%): 51% and 43%
  Population Hoechst High Intensity Objects (%): 4% and 10%
  Population Membrane Permeable-Phenotype (%): 0% and 8%
  Population Mitochondria Different-Phenotype (%): 11% and 10%
  Population Mitotic Cells (%): 35% and 57%
  Population Normal (%): 96% and 89%
  Population Pyknosed Nuclei (%): 16% and 11%
  Population Tubulin-Different-Phenotype (%): 30% and 57%
  Total Cell Count: 125 and 193
[6]
  Population Apoptotic (%): 45% and 30%
  Population Fragmented Nuclei (%): 12% and 33%
  Population Healthy Nuclei (%): 45% and 33%
  Population Hoechst High Intensity Objects (%): 52% and 31%
  Population Membrane Permeable-Phenotype (%): 2% and 9%
  Population Mitochondria Different-Phenotype (%): 10% and 0%
  Population Mitotic Cells (%): 54% and 69%
  Population Normal (%): 47% and 68%
  Population Pyknosed Nuclei (%): 42% and 33%
  Population Tubulin-Different-Phenotype (%): 42% and 43%
  Total Cell Count: 358 and 311

## Cc1c(CC(=O)O)c2cccnc2n1Cc1ccc(S(C)(=O)=O)cc1C(F)(F)F [FEVIPIPRANT]
[1]
  Population Apoptotic (%): 44% and 25%
  Population Fragmented Nuclei (%): 22% and 33%
  Population Healthy Nuclei (%): 60% and 48%
  Population Hoechst High Intensity Objects (%): 3%
  Population Mitochondria Different-Phenotype (%): 3% and 12%
  Population Mitotic Cells (%): 55% and 74%
  Population Normal (%): 96%
  Population Pyknosed Nuclei (%): 18% and 17%
  Population Tubulin-Different-Phenotype (%): 20% and 56%
  Total Cell Count: 156
[2]
  Population Apoptotic (%): 34% and 22%
  Population Fragmented Nuclei (%): 10% and 21%
  Population Healthy Nuclei (%): 71% and 54%
  Population Hoechst High Intensity Objects (%): 3% and 5%
  Population Membrane Permeable-Phenotype (%): 1% and 9%
  Population Mitochondria Different-Phenotype (%): 4% and 6%
  Population Mitotic Cells (%): 65% and 77%
  Population Normal (%): 96% and 94%
  Population Pyknosed Nuclei (%): 17% and 23%
  Population Tubulin-Different-Phenotype (%): 25% and 55%
  Total Cell Count: 132 and 139
[3]
  Population Apoptotic (%): 55% and 52%
  Population Fragmented Nuclei (%): 14% and 35%
  Population Healthy Nuclei (%): 66% and 47%
  Population Hoechst High Intensity Objects (%): 3%
  Population Membrane Permeable-Phenotype (%): 1% and 4%
  Population Mitochondria Different-Phenotype (%): 5% and 8%
  Population Mitotic Cells (%): 44% and 48%
  Population Normal (%): 96%
  Population Pyknosed Nuclei (%): 19% and 17%
  Population Tubulin-Different-Phenotype (%): 23% and 50%
  Total Cell Count: 156 and 150
[4]
  Population Apoptotic (%): 57% and 31%
  Population Fragmented Nuclei (%): 16% and 22%
  Population Healthy Nuclei (%): 67% and 55%
  Population Hoechst High Intensity Objects (%): 1% and 7%
  Population Membrane Permeable-Phenotype (%): 1% and 5%
  Population Mitochondria Different-Phenotype (%): 2% and 5%
  Population Mitotic Cells (%): 42% and 68%
  Population Normal (%): 98% and 92%
  Population Pyknosed Nuclei (%): 16% and 21%
  Population Tubulin-Different-Phenotype (%): 24% and 52%
  Total Cell Count: 130 and 146
[5]
  Population Apoptotic (%): 65% and 63%
  Population Fragmented Nuclei (%): 16% and 39%
  Population Healthy Nuclei (%): 67% and 47%
  Population Hoechst High Intensity Objects (%): 5% and 6%
  Population Membrane Permeable-Phenotype (%): 0% and 4%
  Population Mitochondria Different-Phenotype (%): 4% and 8%
  Population Mitotic Cells (%): 35% and 36%
  Population Normal (%): 94% and 93%
  Population Pyknosed Nuclei (%): 16% and 12%
  Population Tubulin-Different-Phenotype (%): 16% and 47%
  Total Cell Count: 132 and 157
[6]
  Population Apoptotic (%): 73% and 58%
  Population Fragmented Nuclei (%): 22% and 32%
  Population Healthy Nuclei (%): 62% and 53%
  Population Hoechst High Intensity Objects (%): 2%
  Population Membrane Permeable-Phenotype (%): 0% and 3%
  Population Mitochondria Different-Phenotype (%): 3% and 2%
  Population Mitotic Cells (%): 26% and 41%
  Population Normal (%): 97%
  Population Pyknosed Nuclei (%): 14%
  Population Tubulin-Different-Phenotype (%): 29% and 52%
  Total Cell Count: 132 and 171
